Assays:
Mus musculus [1] = assay: Inhibition of induction of ataxia in mouse after intraperitoneal administration; format: functional; conditions: ip
Rattus norvegicus [2] = assay: Inhibition of shelf-jump avoidance in rats after peroral administration.; format: functional
In short: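 One-way shelf-jump conditioned avoidance responding in rats. ED50 determined from at least three doses (N = 9).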

Mus musculus [3] = assay: Inhibition of locomotor activity in mouse after intraperitoneal administration; format: functional
Rattus norvegicus [4] = assay: Inhibition of Sidman avoidance in rats after peroral administration; format: functional; conditions: po
In short: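 Continuous (Sidman) avoidance responding in rats with oral dosing. At least three doses per drug, four animals per dose. ED50 reported ± SEM.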

Adenosine receptor A1 = target: T1, Adenosine receptor A1 (Rattus norvegicus, UniProt P25099); assay: Displacement of [3H]-CHA (N6-Cyclohexyl adenosine) from adenosine A1 receptor in rat brain; format: tissue-based
T1 sequence (P25099 whole entry): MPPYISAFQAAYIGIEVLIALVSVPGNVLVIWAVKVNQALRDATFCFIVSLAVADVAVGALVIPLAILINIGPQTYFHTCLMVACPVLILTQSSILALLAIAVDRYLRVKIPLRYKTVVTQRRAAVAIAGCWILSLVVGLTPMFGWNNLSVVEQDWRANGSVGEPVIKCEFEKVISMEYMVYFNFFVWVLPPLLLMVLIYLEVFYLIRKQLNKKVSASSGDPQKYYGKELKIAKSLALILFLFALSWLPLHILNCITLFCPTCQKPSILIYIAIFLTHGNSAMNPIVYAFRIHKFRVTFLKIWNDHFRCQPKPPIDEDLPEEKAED
In short: (§1)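 Rat brain radioligand displacement binding. IC50 values (μM) were derived by nonlinear regression from four or five concentrations of compound.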

[5] = target: Beta-1 adrenergic receptor (Rattus norvegicus, UniProt P18090); assay: Displacement of [3H]DHA (Dihydroalprenolol) from beta-1 adrenergic receptor in rat brain; format: tissue-based; in short: as §1
[6] = Displacement of [3H]CHA (N6-Cyclohexyl adenosine) from rat brain adenosine A1 receptor
[7] = target: Beta-2 adrenergic receptor (Rattus norvegicus, UniProt P10608); assay: Displacement of [3H]DHA (Dihydroalprenolol) from beta-2 adrenergic receptor in rat brain; format: tissue-based; in short: as §1
[8] = target: Serotonin 1 (5-HT1) receptor (Rattus norvegicus, UniProt P28564+P30940+P19327+P28565); assay: Displacement of [3H]-5-HT from serotonin-1 neurotransmitter receptor in rat brain; format: tissue-based; in short: as §1
Monkey = assay: Inhibition of Sidman avoidance in squirrel monkeys after the compound administered perorally; format: functional; conditions: in Saimiri, po
In short: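 Oral dosing in squirrel monkeys trained on continuous (Sidman) avoidance responding. ED50 reported ± SEM.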

[9] = Rattus norvegicus, po, read-out: ED50
[10] = Mus musculus, ip, read-out: ED50

Sequence of Beta-1 adrenergic receptor (P18090 whole entry): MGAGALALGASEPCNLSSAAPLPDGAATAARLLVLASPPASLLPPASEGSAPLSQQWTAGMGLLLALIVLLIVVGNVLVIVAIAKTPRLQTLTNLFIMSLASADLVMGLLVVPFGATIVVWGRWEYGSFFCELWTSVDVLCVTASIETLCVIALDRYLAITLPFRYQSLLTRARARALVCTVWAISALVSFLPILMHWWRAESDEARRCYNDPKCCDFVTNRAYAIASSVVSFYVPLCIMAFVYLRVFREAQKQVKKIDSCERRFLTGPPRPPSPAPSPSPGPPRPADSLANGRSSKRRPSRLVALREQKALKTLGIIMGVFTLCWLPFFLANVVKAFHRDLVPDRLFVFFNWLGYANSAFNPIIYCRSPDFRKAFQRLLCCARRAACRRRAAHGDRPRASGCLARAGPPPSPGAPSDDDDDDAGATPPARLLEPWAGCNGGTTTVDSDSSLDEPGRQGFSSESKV
Sequence of Beta-2 adrenergic receptor (P10608 whole entry): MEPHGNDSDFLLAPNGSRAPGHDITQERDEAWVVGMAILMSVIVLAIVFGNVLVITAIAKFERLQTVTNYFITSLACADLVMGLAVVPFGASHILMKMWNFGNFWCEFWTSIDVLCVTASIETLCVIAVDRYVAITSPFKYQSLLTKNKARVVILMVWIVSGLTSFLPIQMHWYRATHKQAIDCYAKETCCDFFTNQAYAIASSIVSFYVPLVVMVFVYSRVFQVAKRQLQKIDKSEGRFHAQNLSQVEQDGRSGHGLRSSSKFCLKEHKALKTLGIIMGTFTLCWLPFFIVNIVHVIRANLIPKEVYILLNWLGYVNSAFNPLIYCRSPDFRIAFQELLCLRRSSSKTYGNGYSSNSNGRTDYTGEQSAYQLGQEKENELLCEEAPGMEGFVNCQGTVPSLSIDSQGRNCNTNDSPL

CCOC(=O)CC1=Nc2c(C)nn(C)c2C2=NC(C)CN12 (configuration not stated)
ED50 (Mus musculus [1]): > 100 mg/kg
ED50 (Rattus norvegicus [2]; [9]): > 100 mg/kg
ED50 (Mus musculus [3]; [10]): > 100 mg/kg

CCC1=Nc2c(C)nn(C)c2C2=NCC(C)N12 (configuration not stated)
ED50 (Mus musculus [1]): > 100 mg/kg
ED50 (Mus musculus [3]; [10]): 28.3 mg/kg

CCn1nc(C)c2c1C1=NCCN1C(C)=N2
ED50 (Mus musculus [1]): > 100 mg/kg
ED50 (Rattus norvegicus [4]): 15.3 mg/kg
ED50 (Mus musculus [3]; [10]): 22.7 mg/kg

Cc1nc2c3c(nc(C)n2c1C)c(C)nn3C
ED50 (Mus musculus [1]): > 100 mg/kg
ED50 (Rattus norvegicus [2]; [9]): 10 mg/kg
ED50 (Mus musculus [3]; [10]): 39.7 mg/kg

CC1=Nc2c(C)nn(C)c2C2=NC(C)CN12 (configuration not stated)
ED50 (Mus musculus [1]): > 100 mg/kg
ED50 (Mus musculus [3]; [10]): 32.1 mg/kg

CCC1=Nc2c(C)nn(C)c2C2=NC(CC)CN12 (configuration not stated)
ED50 (Mus musculus [1]): > 100 mg/kg
ED50 (Rattus norvegicus [2]; [9]): 32 mg/kg
ED50 (Mus musculus [3]; [10]): 21.7 mg/kg

CCc1nc2c(C)nn(C)c2c2nc(C)cn12
ED50 (Mus musculus [1]): > 100 mg/kg
ED50 (Rattus norvegicus [4]): 11.4 mg/kg
ED50 (Mus musculus [3]; [10]): 36.8 mg/kg

CCc1nc2c(C)nn(C)c2c2ncc(C)n12
ED50 (Mus musculus [1]): > 100 mg/kg
ED50 (Rattus norvegicus [2]; [9]): 11 mg/kg
ED50 (Mus musculus [3]; [10]): 35.5 mg/kg

Cc1nn(C)c2c1N=CN1CCN=C21
ED50 (Mus musculus [1]): > 100 mg/kg
ED50 (Mus musculus [3]; [10]): 39.3 mg/kg

CCC1=Nc2c(C)nn(C)c2C2=NC(C)CN12 (configuration not stated)
ED50 (Mus musculus [1]): > 100 mg/kg
ED50 (Rattus norvegicus [4]): 15.7 mg/kg
ED50 (Mus musculus [3]; [10]): 21.6 mg/kg

CC[C@@H]1CN2C(C)=Nc3c(C)nn(C)c3C2=N1
ED50 (Mus musculus [1]): > 100 mg/kg
ED50 (Rattus norvegicus [2]; [9]): 12 mg/kg
ED50 (Mus musculus [3]; [10]): 61.1 mg/kg

CCC1=Nc2c(C)nn(C)c2C2=NCCN12
ED50 (Mus musculus [1]): > 100 mg/kg
ED50 (Rattus norvegicus [4]): 24.4 mg/kg
ED50 (Rattus norvegicus [2]; [9]): 17 mg/kg
ED50 (Mus musculus [3]; [10]): 22.8 mg/kg

CC1=Nc2c(C)nn(C)c2C2=N[C@@H](C(C)C)CN12
ED50 (Mus musculus [1]): > 100 mg/kg
ED50 (Mus musculus [3]; [10]): 57.3 mg/kg

CCn1nc(C)c2c1C1=NCC(c3ccccc3)N1C(C)=N2 (configuration not stated)
ED50 (Mus musculus [1]): > 100 mg/kg
ED50 (Rattus norvegicus [2]; [9]): > 100 mg/kg
ED50 (Mus musculus [3]; [10]): 75.5 mg/kg

Cc1nn(C)c2c1N=C(c1ccccc1)N1CC(C)N=C21 (configuration not stated)
ED50 (Mus musculus [1]): > 100 mg/kg
ED50 (Rattus norvegicus [2]; [9]): 65 mg/kg
ED50 (Mus musculus [3]; [10]): 62.5 mg/kg

Cc1nn(C)c2c1N=C(Cc1ccccc1)N1CC(C)N=C21 (configuration not stated)
ED50 (Mus musculus [1]): > 100 mg/kg
ED50 (Rattus norvegicus [2]; [9]): 62 mg/kg
ED50 (Mus musculus [3]; [10]): 21.9 mg/kg

CCCn1nc(C)c2c1C1=NC(C)CN1C(C)=N2 (configuration not stated)
ED50 (Mus musculus [1]): > 100 mg/kg
ED50 (Mus musculus [3]; [10]): 37.7 mg/kg

Cc1nn(C)c2c1N=CN1CC(C)N=C21 (configuration not stated)
ED50 (Mus musculus [1]): > 100 mg/kg
ED50 (Mus musculus [3]; [10]): 49.2 mg/kg

CCC1=Nc2c(C)nn(CC)c2C2=NC(C)CN12 (configuration not stated)
ED50 (Mus musculus [1]): > 100 mg/kg
ED50 (Rattus norvegicus [4]): 15.8 mg/kg
ED50 (Mus musculus [3]; [10]): 27.2 mg/kg

Cc1cn2c(CC(=O)O)nc3c(C)nn(C)c3c2n1
ED50 (Mus musculus [1]): > 100 mg/kg
ED50 (Rattus norvegicus [2]; [9]): > 100 mg/kg
ED50 (Mus musculus [3]; [10]): > 100 mg/kg

CCn1nc(C)c2c1C1=NC(C)CN1C(C)=N2 (configuration not stated)
ED50 (Mus musculus [1]): > 100 mg/kg
ED50 (Rattus norvegicus [4]): 14.8 mg/kg
ED50 (Mus musculus [3]; [10]): 25.7 mg/kg

Cc1nn(C)c2c1N=C(C1CC1)N1CC(C)N=C21 (configuration not stated)
ED50 (Mus musculus [1]): > 100 mg/kg
ED50 (Rattus norvegicus [2]; [9]): 12 mg/kg
ED50 (Mus musculus [3]; [10]): 46.1 mg/kg

CCc1nc2c(C)nn(C)c2c2nc(C)c(Cl)n12
ED50 (Mus musculus [1]): > 100 mg/kg
ED50 (Rattus norvegicus [2]; [9]): 100 mg/kg
ED50 (Mus musculus [3]; [10]): > 100 mg/kg

CCc1nc2c(C)nn(C)c2c2nccn12
ED50 (Mus musculus [1]): > 100 mg/kg
ED50 (Rattus norvegicus [2]; [9]): 15 mg/kg
ED50 (Mus musculus [3]; [10]): 34.2 mg/kg

Cc1nn(C)c2c1N=C(C(C)C)N1CC(C)N=C21 (configuration not stated)
ED50 (Mus musculus [1]): > 100 mg/kg
ED50 (Rattus norvegicus [2]; [9]): 41 mg/kg
ED50 (Mus musculus [3]; [10]): > 100 mg/kg

Cc1cn2c(C)nc3c(C)nn(C)c3c2n1
ED50 (Mus musculus [1]): > 100 mg/kg
ED50 (Rattus norvegicus [2]; [9]): < 32 mg/kg
ED50 (Mus musculus [3]; [10]): 73 mg/kg

CCc1cn2c(CC)nc3c(C)nn(C)c3c2n1
ED50 (Mus musculus [1]): > 30 mg/kg
ED50 (Rattus norvegicus [2]; [9]): 16 mg/kg
ED50 (Mus musculus [3]; [10]): 20.6 mg/kg

CC1=Nc2c(C)nn(C)c2C2=NC(C)(C)CN12
ED50 (Mus musculus [1]): > 100 mg/kg
ED50 (Rattus norvegicus [4]): 53.7 mg/kg
ED50 (Mus musculus [3]; [10]): 22.7 mg/kg

Cc1nn(C)c2c1nc(C)n1cc(Cc3ccccc3)nc21
ED50 (Mus musculus [1]): > 100 mg/kg
ED50 (Rattus norvegicus [2]; [9]): 86 mg/kg
ED50 (Mus musculus [3]; [10]): 83.3 mg/kg

CC[C@H]1CN2C(C)=Nc3c(C)nn(C)c3C2=N1
ED50 (Mus musculus [1]): > 100 mg/kg
ED50 (Rattus norvegicus [2]; [9]): 38 mg/kg
ED50 (Mus musculus [3]; [10]): 42.8 mg/kg

CC1=Nc2c(C)nn(C)c2C2=NC(C)C(C)N12 (stereo in doubt; cis)
ED50 (Rattus norvegicus [2]): 26 mg/kg
ED50 (Mus musculus [3]): 37.8 mg/kg

CC1=Nc2c(C)nn(C)c2C2=NC(C)C(C)N12 (stereo in doubt; trans)
ED50 (Mus musculus [1]): > 100 mg/kg
ED50 (Mus musculus [3]; [10]): 69.1 mg/kg

O=C(CCCN1CCC(O)(c2ccc(Cl)cc2)CC1)c1ccc(F)cc1 [HALOPERIDOL]
ED50 (Mus musculus [1]): > 3 mg/kg
ED50 (Rattus norvegicus [4]): 0.8 mg/kg
ED50 (Rattus norvegicus [2]; [9]): 0.3 mg/kg
ED50 (Mus musculus [3]; [10]): 0.27 mg/kg

CSc1ccc2c(c1)N(CCC1CCCCN1C)c1ccccc1S2 (configuration not stated) [THIORIDAZINE]
IC50 (Adenosine receptor A1): > 10 µM
IC50 [5]: > 10 µM
IC50 [6]: > 10 µM
IC50 [7]: > 10 µM
ED50 (Mus musculus [1]): > 10 mg/kg
ED50 (Rattus norvegicus [2]; [9]): 5.8 mg/kg
IC50 [8]: 8.7 µM
ED50 (Monkey): 3.9 mg/kg
ED50 (Mus musculus [3]; [10]): 4.4 mg/kg

From ChEMBL document CHEMBL1124042, “Synthesis and potential antipsychotic activity of 1H-imidazo[1,2-c]pyrazolo[3,4-e]pyrimidines” (J Med Chem, 1988)
